“Also recorded” adds a separate entry of the source. Values belong to the compound of their own block, whether it stands above or below them. Where a SMILES comes first, the peptide text is derived from it. [ ]: non-standard residue; d: D form. Tyr(3-I) = N[C@@H](Cc1ccc(O)c(I)c1)C(=O)O; Hyp = O=C(O)[C@@H]1C[C@@H](O)CN1
What was measured:
[1] = tested on: pWUS::GUS; experiment: pWUS::GUS reporter staining in the SAM; format: in vivo, Arabidopsis; conditions: seedlings grown 8 days with 1 μM peptide
How it was run: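 pWUS::GUS seedlings were grown 8 days in liquid 0.5× MS/0.5% sucrose with or without 1 μM CLV3p, ΔCLV3p or flg22. They were fixed in 90% cold acetone for 20 min. Seedlings were vacuum-infiltrated with pH 7.0 phosphate buffer containing ferro/ferricyanide, Triton X-100, EDTA and 1 mM X-Gluc, then held 3 h at 37°C. Samples were dehydrated to 70% ethanol and imaged under a stereomicroscope.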

[2] = tested on: SAM; experiment: Assay for CLV3p-mediated SAM arrest; format: in vivo, Arabidopsis; conditions: 1 μM peptide in liquid medium
How it was run: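 Col-0 and fls2 seeds, twenty per dish, grown in liquid 0.5× MS with 0.5% sucrose (pH 5.8), with or without 1 μM CLV3p. SAMs were cut, fixed overnight at 4°C in 4% paraformaldehyde/4% DMSO, eosin-stained and paraffin-embedded. Sections of 8 μm were Giemsa-stained (0.1%, 5 min) and imaged by light microscopy.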

[3] = tested on: Arabidopsis seedlings; experiment: Seedling growth inhibition analysis; format: in vivo; conditions: for root growth: WT seedlings, flg22 1, 10 nM, CLV3p 1 μM or CLE40p 1 μM
How it was run: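 Col-0, fls2, Ler, fls2-24 and clv2-1 seedlings were grown in 6-well plates in liquid 0.5× MS, 0.5% sucrose, pH 5.8. Treatment was flg22 (1, 10 nM) or CLV3p (1 μM), and growth was assessed after 6 or 8 days.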

[4] = tested on: FRK1, WRKY29 and WRKY30; experiment: qRT-PCR of flg22 early marker genes in protoplasts; format: cell-based, Arabidopsis; conditions: peptides for 1 h, 1 μM CLV3p, 1 μM CLE40p, n=3
How it was run: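 Mesophyll protoplasts were treated with peptides for 1 h. Total RNA was extracted with TRIzol, and cDNA was made from 1 μg RNA with M-MLV reverse transcriptase. SYBR green real-time PCR followed, with ACT2 as the control gene.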

[5] = biological target: T1, FLS2 (Arabidopsis thaliana, UniProt Q9FL28); experiment: Direct binding assay, saturation and specific binding of ^125I-Tyr-CLV3p
How it was run: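 HA-tagged FLS2 was expressed for 6 h in fls2 mesophyll protoplasts (2.5 × 10^5 cells). Pelleted extract (50 μg total protein) was in pH 5.8 MES/KOH binding buffer with MgCl2, NaCl and DTT. Extract was incubated with 100 fmol 125I-Tyr-CLV3p, with or without unlabeled Tyr-CLV3p, for 30 min on ice. Bound label was collected on BSA-blocked glass-fibre filters and gamma-counted. Specific binding = total minus non-specific (10–20 μM unlabeled). Kd came from saturation/Scatchard nonlinear regression and sites per cell from Bmax; s.d., n=3.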

[6] = biological target: FLS2-BAK1 interaction (Arabidopsis thaliana, UniProt Q94F62+Q9FL28); experiment: FLS2-BAK1 interaction by co-IP in protoplasts; format: cell-based; conditions: for block of flg22- and CLV3p-triggered FLS2-BAK1 interaction: antagonist peptide at 50 μM
How it was run: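 Mesophyll protoplasts came from 4-week soil-grown plants (23°C, 12 h/12 h). They were co-transfected with FLS2-HA and BAK1-FLAG and incubated for 6 h at room temperature. Cells were then exposed to flg22 (1, 10 nM), CLV3p (1 μM) or CLE40p (1 μM) for 10 min. Complexes were immunoprecipitated with anti-FLAG and detected with anti-HA on immunoblot.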

[7] = biological target: T1, FLS2; experiment: Binding competition analysis with unlabeled peptides; conditions: unlabeled peptide; ^125I-Tyr-CLV3p 1 nM; 30 min on ice; non-specific binding with 10 μM unlabeled Tyr-CLV3p; n=3
How it was run: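 FLS2-HA expressed for 6 h in fls2 mesophyll protoplasts (2.5 × 10^5 cells); pellet from vortexed, iced and 10,000 ×g-spun extract in 25 mM MES/KOH pH 5.8, 3 mM MgCl2, 10 mM NaCl (50 μg protein). Incubated 30 min on ice with 100 fmol 125I-Tyr-CLV3p ± unlabeled competitor; blocked glass-fibre filtration, cold wash, gamma counting; specific = total − nonspecific (10–20 μM unlabeled); non-linear regression.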

[8] = tested on: endogenous MPK3 and MPK6; experiment: In-gel kinase assay of MAPK activation in mesophyll protoplasts; format: cell-based, Arabidopsis
[9] = tested on: WUS; experiment: qRT-PCR of WUS in isolated SAM tissues; format: in vivo, Arabidopsis; conditions: 1 μM CLV3p for 1 h; WT and mutant seedlings; n=3
How it was run: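 Seedlings grew 8 days in liquid 0.5× MS, 0.5% sucrose, pH 5.8, then got 1 h peptide treatment (1 nM or 1 μM). SAM tissues were harvested after snap-freezing in liquid nitrogen, and RNA was TRIzol-extracted. SYBR Green real-time qRT-PCR used ACT2 as the control gene.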

[10] = tested on: FRK1, WRKY29, WRKY30, MYB15, MYB51 and PEP3; experiment: qRT-PCR of immune marker genes in isolated SAM tissues; format: in vivo, Arabidopsis; conditions: n=3

Chain of FLS2-BAK1 interaction (Q9FL28 24-1173): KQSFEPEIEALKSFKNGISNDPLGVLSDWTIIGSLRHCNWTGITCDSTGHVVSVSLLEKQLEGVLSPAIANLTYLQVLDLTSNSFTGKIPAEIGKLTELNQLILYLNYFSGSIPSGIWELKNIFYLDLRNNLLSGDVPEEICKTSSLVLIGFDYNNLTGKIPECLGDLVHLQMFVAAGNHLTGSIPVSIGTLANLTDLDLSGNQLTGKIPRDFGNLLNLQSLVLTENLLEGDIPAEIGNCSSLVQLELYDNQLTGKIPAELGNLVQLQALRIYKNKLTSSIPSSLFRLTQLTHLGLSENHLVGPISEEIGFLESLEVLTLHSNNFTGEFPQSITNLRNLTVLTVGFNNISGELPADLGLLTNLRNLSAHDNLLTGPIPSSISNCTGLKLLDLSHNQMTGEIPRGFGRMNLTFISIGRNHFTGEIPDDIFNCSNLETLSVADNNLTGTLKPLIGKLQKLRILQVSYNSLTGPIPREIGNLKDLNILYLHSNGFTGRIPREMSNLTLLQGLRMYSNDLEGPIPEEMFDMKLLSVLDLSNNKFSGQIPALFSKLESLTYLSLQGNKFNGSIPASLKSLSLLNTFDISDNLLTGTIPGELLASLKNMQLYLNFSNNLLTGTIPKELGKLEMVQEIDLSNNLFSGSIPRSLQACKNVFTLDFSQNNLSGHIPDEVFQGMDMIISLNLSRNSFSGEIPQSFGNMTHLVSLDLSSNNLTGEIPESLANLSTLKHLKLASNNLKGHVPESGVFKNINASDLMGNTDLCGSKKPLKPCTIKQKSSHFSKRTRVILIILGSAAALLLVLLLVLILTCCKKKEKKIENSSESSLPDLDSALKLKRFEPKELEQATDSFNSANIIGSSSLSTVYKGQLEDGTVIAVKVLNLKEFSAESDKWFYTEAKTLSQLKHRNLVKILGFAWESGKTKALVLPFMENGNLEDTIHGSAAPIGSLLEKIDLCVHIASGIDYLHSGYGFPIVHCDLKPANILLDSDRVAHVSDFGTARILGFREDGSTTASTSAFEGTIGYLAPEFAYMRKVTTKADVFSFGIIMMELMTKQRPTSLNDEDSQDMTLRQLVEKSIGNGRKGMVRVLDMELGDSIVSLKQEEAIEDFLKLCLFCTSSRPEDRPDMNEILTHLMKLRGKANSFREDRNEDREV
Chain of FLS2-BAK1 interaction (Q94F62 26-615 partner): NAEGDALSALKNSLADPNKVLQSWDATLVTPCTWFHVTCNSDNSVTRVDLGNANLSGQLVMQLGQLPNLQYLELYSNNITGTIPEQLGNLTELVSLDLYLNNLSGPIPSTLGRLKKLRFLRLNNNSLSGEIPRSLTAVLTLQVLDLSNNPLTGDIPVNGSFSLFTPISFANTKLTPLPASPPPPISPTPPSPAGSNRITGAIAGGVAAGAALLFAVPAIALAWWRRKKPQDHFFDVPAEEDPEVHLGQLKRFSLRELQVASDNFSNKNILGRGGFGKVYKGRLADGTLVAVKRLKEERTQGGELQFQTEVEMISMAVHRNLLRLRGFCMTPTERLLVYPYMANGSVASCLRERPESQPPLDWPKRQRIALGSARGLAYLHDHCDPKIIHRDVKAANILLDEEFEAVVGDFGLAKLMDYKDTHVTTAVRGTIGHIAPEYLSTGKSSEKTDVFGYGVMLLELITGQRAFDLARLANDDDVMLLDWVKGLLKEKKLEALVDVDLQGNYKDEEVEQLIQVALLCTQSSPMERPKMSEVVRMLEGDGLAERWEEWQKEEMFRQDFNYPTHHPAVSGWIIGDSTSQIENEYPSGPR
T1 sequence (Q9FL28 24-1173): as the sequence (Q9FL28 24-1173) above

Compound: RQVP^hTGSDPLHH [CLE40p, reference compound]
- repression of pWUS::GUS reporter [1]: repression of WUSCHEL (WUS)
- SAM growth arrest [2]: triggered the growth arrest of SAM
- root growth ([3]; 6 or 8 days): root growth inhibition
- flg22 early marker gene activation [4]: did not promote

Compound: CC(C)C[C@H](NC(=O)[C@@H]1CCCN1C(=O)[C@H](CC(=O)O)NC(=O)[C@@H]1C[C@@H](O)CN1C(=O)CNC(=O)[C@H](CO)NC(=O)[C@@H]1C[C@@H](O)CN1C(=O)[C@@H](NC(=O)[C@@H](NC(=O)[C@H](CCCNC(=N)N)NC(=O)[C@@H](N)Cc1ccc(O)c(I)c1)[C@@H](C)O)C(C)C)C(=O)N[C@@H](Cc1c[nH]cn1)C(=O)N[C@@H](Cc1c[nH]cn1)C(=O)O [^125I-Tyr-CLV3p] (H-[Tyr(3-I)]RTV[Hyp]SG[Hyp]DPLHH-OH; N-terminus and C-terminus assumed)
- Kd [5]: 34.7 nM
- binding sites per cell ([5]; estimated from Bmax and 50 ug protein from 2.5 × 10^5 cells, total cell extracts): 6.36 × 10^4 binding sites per cell
- specific binding of ^125I-Tyr-CLV3p ([5]; wild-type FLS2 expressed in null fls2 protoplasts, non-specific binding with 20 μM unlabeled Tyr-CLV3p, n=3): showed specific binding; also recorded: specifically binds to FLS2

- block of flg22- and CLV3p-triggered FLS2-BAK1 interaction ([6]; listed as Flg22-Δ2): blocks CLV3p and flg22 signalling
- competition with ^125I-Tyr-CLV3p for specific binding to FLS2 [7]: could be competed
Compound: QRLSTGSRINSAKDDAAGLQ [flg22-Δ2]
- block of flg22- and CLV3p-triggered FLS2-BAK1 interaction [6]: effectively competed with and blocked flg22 and CLV3p signalling

- MAPK activation ([8]; protoplasts, 1 μM CLV3p, 1 μM ΔCLV3p or 100 nM flg22 for 10 min): activated similar MAPK activities
- concentration of equal potency in peptide titration, FLS2 and BAK1 co-IP ([6]; CLV3p, 10 min): 1 µM
- competition with ^125I-Tyr-CLV3p for specific binding to FLS2 [7]: could be competed
Compound: RTVP^hSGP^hDPLHH [CLV3p]
- repression of pWUS::GUS reporter [1]: repression of a sensitive pWUS::GUS reporter; also recorded: represses pWUS::GUS expression
- repression of WUS in the SAM [9]: only in the SAM of WT and fls2-24, but not clv1-1 and clv2-1
- SAM growth arrest [2]: very active in triggering the typical SAM arrest; also recorded: suppresses the SAM in Col-0 and fls2 plants
- shoot growth ([3]; Col-0 and Ler WT seedlings, flg22 1, 10 nM or CLV3p 1 μM, 6 or 8 days): did not inhibit shoot growth
- root growth ([3]; 6 or 8 days): caused stronger root growth arrest
- root growth arrest in the clv2-1 mutant ([3]; clv2-1 seedlings, CLV3p 1 μM): abolished
- growth effect in two independent fls2 mutants ([3]; fls2 and fls2-24 seedlings, flg22 1, 10 nM or CLV3p 1 μM): retained
- flg22 early marker gene activation [4]: activated similar early marker genes; also recorded: triggers flg22 marker gene activation
- immune marker gene activation in the SAM ([10]; 1 nM flg22 or 1 μM CLV3p for 1 h, WT and mutant seedlings): in WT, clv1-1, clv2-1 but not fls2-24
- exogenous CLV3p needed for complementation of clv3-2 for immune marker gene expression in the SAM ([10]; clv3-2 seedlings treated with 0-100 nM CLV3p for 1 h): nM range

- competition with ^125I-Tyr-CLV3p for specific binding to FLS2 [7]: could be competed
Compound: YRTVP^hSGP^hDPLHH [Tyr-CLV3p]

Compound: RTVP^hSGP^hDPLH [ΔCLV3p]
- activating or blocking FLS2 signalling ([8]; Fig. 1a, data not shown): ineffective in activating or blocking FLS2 signalling

— publication PMC3098311 (Nature, 2011)
